# Experimental data: the array DNA melting data of Ke et al. (doi:10.1101/2024.01.08.574731)
# Key:
# [1] = folding enthalpy; higher = less favourable; fluorescence melt of hairpins on a sequencing array, two-state fit; settings: sodium 0.088 M
# Procedure, shortened: (§1)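 Melting temperature and folding enthalpy were derived from bootstrapped two-state fits. The fitted temperatures were raised by 9.35 °C to agree with UV melts, and four replicates were combined by inverse variance. The underlying data were Cy3 fluorescence images of library hairpins, with annealed Cy3 and quencher oligos, on a sequenced MiSeq flow cell in 50 mM Na-HEPES pH 8.0, 25 mM NaCl, taken in 2.5 °C steps up to 60 °C, normalised to pre-quench Cy3 and to control constructs.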
# [2] = melting temperature; fluorescence melt of hairpins on a sequencing array, two-state fit, raised by 9.35 °C to match UV melts; settings: sodium 0.088 M
# Procedure, shortened: as §1
Sequence,folding enthalpy [1],Tm [2]
GCGAGCACGAAAGTGCGC (((..(((....)))))),-8.47 kcal/mol,56.9 °C
GCCTATGGAAACATAAGC ((.((((....)))).)),-15.6 kcal/mol,27.6 °C
GAGGAGCGAAAGCTACTC (((.(((....))).))),-31.4 kcal/mol,64.8 °C
GTCTACCGAAAGGTCGAC (((.(((....))).))),-33.9 kcal/mol,48.7 °C
GTGTTGAAAAACAC (((((....))))),-26.3 kcal/mol,49.9 °C
GCCAGTGCGAAAGCAGGC (((..(((....)))))),-15.7 kcal/mol,53.7 °C
GATCTTTCTGAAGATC ((((((....)))))),-36 kcal/mol,45.2 °C
GACAGAGGAAACTCTGCC (.(((((....))))).),-15.5 kcal/mol,41.9 °C
GCCTCATCGAAAGATGGC (((..(((....)))))),-10.1 kcal/mol,43.8 °C
GTCTGCGAAAGCAAAGAC ((((((....)))..))),-19.1 kcal/mol,50.1 °C
GGGAGCGGAAACGCTTCC ((.((((....)))).)),-33.7 kcal/mol,61.4 °C
GTGGTGGGAAACCATCAC (((.(((....))).))),-43.1 kcal/mol,51.2 °C
GTCCTTCCGAAAGGAGAC (((..(((....)))))),-11.4 kcal/mol,28.1 °C
GCGAACGAAAGTTGCGC ((((((....))).))),-36.9 kcal/mol,53.9 °C
GCTCTGGAAACAGAGC ((((((....)))))),-37.3 kcal/mol,62.2 °C
GATCGAGTGATCGATC ((((((....)))))),-40.1 kcal/mol,55.3 °C
GATCTTTAGAAGATC ((((((...)))))),-24.7 kcal/mol,38.7 °C
GATCTTCTGAAGATC ((((((...)))))),-37 kcal/mol,43.6 °C
GCATTGGGAAACCAATGC (((((((....))))))),-44.9 kcal/mol,65.8 °C
GCCGGTCGAAAGACAGGC (((.(((....))).))),-41.7 kcal/mol,69 °C
GAGGGCGAAAGCCAACTC ((((((....)))..))),-13 kcal/mol,41.7 °C
GTTTCAGGAAACTGAAGC (.(((((....))))).),-22.2 kcal/mol,38.9 °C
GACCGCGAAAGCGTCGTC ((((((....)))..))),-13.5 kcal/mol,53.1 °C

Sequence,folding enthalpy [1],Tm [2]
GTTAATCGAAAGATCAAC (((.(((....))).))),-14.7 kcal/mol,30.2 °C
GTCAAACGAAAGTTAGAC (((.(((....))).))),-29.5 kcal/mol,44.9 °C
GCACCCGGAAACGGATGC (((.(((....))).))),-25.5 kcal/mol,51.6 °C
GGTGGCGAAAGCCAAACC ((((((....)))..))),-14.2 kcal/mol,47.2 °C
GCACAGCGAAAGCGGCGC ((.(.((....)).).)),-28.6 kcal/mol,63.7 °C
GCTTGTCGAAAGACCAGC (((.(((....))).))),-26.7 kcal/mol,47.9 °C
ACTACGAAAGTAGT (((((....))))),-18.7 kcal/mol,50.9 °C
GATCACTGCGGTGATC ((((((....)))))),-38 kcal/mol,61.9 °C
GTGGGCGGAAACGTCCGC (.((.((....)).)).),-25.4 kcal/mol,54.3 °C
GTAGTGGGAAACTACTGC (.(((.(....).))).),-28.8 kcal/mol,46 °C
CGGTGCGGAAACGCTCCG (((.(((....))).))),-34.8 kcal/mol,62 °C
GTAGGCGAAAGCCATTAC ((((((....)))..))),-7.44 kcal/mol,23 °C
GATAGGCGAAAGCCATC (((.(((....)))))),-12.6 kcal/mol,40.3 °C
GCTCTGTCGAAAGACAGC (((..(((....)))))),-8.62 kcal/mol,36.5 °C
GATTGCGGAAACGCAACC (.(((((....))))).),-12.2 kcal/mol,45.5 °C
GCTCATGGAAACATGGGC ((.((((....)))).)),-34.2 kcal/mol,53 °C
GGATCTCCGAAAGGATCC (((..(((....)))))),-23.8 kcal/mol,42.1 °C
GAGACTGGAAACAGTTTC ((.((((....)))).)),-29.6 kcal/mol,38.8 °C
GTGGATGAAAATCCAC ((((((....)))))),-33.9 kcal/mol,59.9 °C
GGTGTCGGAAACAACACC (((((.(....).))))),-36.1 kcal/mol,45.2 °C
GCGAGGATTCGC ((((....)))),-22.7 kcal/mol,54.7 °C
GACCACGGAAACACGGTC ((((..(....)..)))),-30.3 kcal/mol,35.3 °C
GTGGCTGGAAACAGCCGC (.(((((....))))).),-17.4 kcal/mol,63 °C

Sequence,folding enthalpy [1],Tm [2]
GTGGCCGAAAGGCACCAC ((((((....)))..))),-12.3 kcal/mol,43.6 °C
GTTGTCGAAAGACCAAC ((((((....))).))),-20.4 kcal/mol,38 °C
GTATTTGGAAACAAGTAC (((.(((....))).))),-20.6 kcal/mol,35.7 °C
GAAAGGACGAAAGTCTTC (((..(((....)))))),-11.8 kcal/mol,24.9 °C
GGGGTGACGAAAGTCCCC (((..(((....)))))),-31.8 kcal/mol,56 °C
GGGCCGCGAAAGCGTCCC (((.(((....))).))),-20.4 kcal/mol,65.8 °C
GGCAAAGAAATTTGCC ((((((....)))))),-36.8 kcal/mol,56 °C
TGTATGAAAATACA (((((....))))),-11 kcal/mol,34.5 °C
GGATTTTCGAAAGAATCC (((..(((....)))))),-17.7 kcal/mol,31.4 °C
GTTTCCGGAAACGGGAAC (((.(((....))).))),-28.2 kcal/mol,54 °C
CGTGTCGGAAACGAAACG (((.(((....))).))),-35.6 kcal/mol,47.1 °C
GCAGACTCGAAAGAGTGC (((..(((....)))))),-16 kcal/mol,43.4 °C
GACATCGGAAACGATGTC (((((((....))))))),-44 kcal/mol,66.6 °C
GCCACGCGAAAGCACGGC (((..((....))..))),-35.9 kcal/mol,61.9 °C
GATCTCGTAGAGATC ((((((...)))))),-37.2 kcal/mol,67.9 °C
GATCATAATTATGATC ((((((....)))))),-42 kcal/mol,47.8 °C
GACTACGAAAGTACAGTC ((((((....)))..))),-18.3 kcal/mol,34 °C
GATCGTTGTTACGATC ((((((....)))))),-37.7 kcal/mol,57.4 °C
CGCATCGGAAACGAGCG (((.(((....)))))),-31.8 kcal/mol,49.5 °C
GTCCCTGCGAAAGCAGAC (((..(((....)))))),-7.38 kcal/mol,32.2 °C
CGGAGCGGAAACGCACCG (((.(((....))).))),-35 kcal/mol,58.7 °C
GAGCTAGGAAACTAGCCC (.(((((....))))).),-12.9 kcal/mol,40.4 °C
GACAACGGAAACGTTGCC (.(((((....))))).),-17.4 kcal/mol,44.9 °C

Sequence,folding enthalpy [1],Tm [2]
GATGGCGGAAACGTCGTC ((.(.((....)).).)),-29.6 kcal/mol,45.4 °C
GCCCCCGAAAGGGCAGGC ((((((....)))..))),-17.9 kcal/mol,50.4 °C
GTTGCGGGAAACCGCAGC (.(((((....))))).),-14.2 kcal/mol,56.4 °C
GGGGCAGGAAACTGCTCC ((.((((....)))).)),-36.6 kcal/mol,60.2 °C
CGTCCGGAAACGGGTACG ((((((....)))..))),-25 kcal/mol,42.4 °C
GCGATGCGAAAGCATTGC ((.((((....)))).)),-43.9 kcal/mol,68.7 °C
GCGCAGGCGAAAGCCCGC (((..(((....)))))),-16.7 kcal/mol,60.1 °C
GACAGAGAAATCTGTC ((((((....)))))),-33.2 kcal/mol,50.9 °C
GTGCAGGGAAACCTACAC (((.(((....))).))),-31.9 kcal/mol,41.5 °C
GCTGGGGAAACCCAGC ((((((....)))))),-37.5 kcal/mol,69.3 °C
GTCCCTCGAAAGAGTGAC (((.(((....))).))),-31.9 kcal/mol,45.3 °C
GTGGGAGGAAACTCCCAC (((((((....))))))),-32.1 kcal/mol,67.2 °C
GATATACGAAAGTACATC (((.(((....))).))),-27.2 kcal/mol,30.5 °C
GCCCTCGAAAGAGCAGGC ((((((....)))..))),-24.8 kcal/mol,44.9 °C
ACAGGGAAACCTGT (((((....))))),-18.8 kcal/mol,48.3 °C
GGACGCGAAAGCGGCTCC ((((((....)))..))),-8.87 kcal/mol,58 °C
GCAGTCGAAAGACAGTGC ((((((....)))..))),-18.4 kcal/mol,45.1 °C
GAATACGAAAGTAGCTTC ((((((....)))..))),-16.4 kcal/mol,33.9 °C
GAGGGTGCGAAAGCACTC (((..(((....)))))),-8.61 kcal/mol,41.1 °C
GCGTATATACGC ((((....)))),-27.1 kcal/mol,55 °C
GTTTGTGGAAACATGAAC (((..((....))..))),-21.9 kcal/mol,31.6 °C
GCAAACCGAAAGGTGTGC (((.(((....))).))),-37.6 kcal/mol,57.3 °C
GAATCGGGAAACCAATTC ((((.((....)).)))),-16.3 kcal/mol,28.4 °C
